Results as given in ChEMBL document CHEMBL4393713, “Synthesis and biological evaluation of novel xanthine derivatives as potential apoptotic antitumor agents” (Eur J Med Chem, 2019).

Tests used:
HT-29 = assay: Antiproliferative activity against human HT-29 cells assessed as inhibition of cell proliferation measured after 48 hrs by MTT assay; type: functional, cell-based; settings: HT-29, 48 h
Procedure, shortened: (§1)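 Cells tested by MTT: pancreatic Panc-1, breast MCF-7, colon HT-29 and A-549. Doxorubicin run alongside as the reference compound.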

PANC-1 [1] = assay: Antiproliferative activity against human PANC1 cells assessed as inhibition of cell proliferation measured after 48 hrs by MTT assay; type: functional, cell-based; settings: PANC-1, 48 h; procedure, shortened: as §1
MCF7 = assay: Antiproliferative activity against human MCF7 cells assessed as inhibition of cell proliferation measured after 48 hrs by MTT assay; type: functional, cell-based; settings: MCF7, 48 h; procedure, shortened: as §1
[2] = Cytotoxicity against human MCF10A cells assessed as cell viability at 50 uM measured after 4 days by MTT assay relative to control; type: cell-based, MCF-10A; settings: read-out: Activity
A549 = assay: Antiproliferative activity against human A549 cells assessed as inhibition of cell proliferation measured after 48 hrs by MTT assay; type: functional, cell-based; settings: A549, 48 h; procedure, shortened: as §1
[3] = target: Epidermal growth factor receptor (Homo sapiens, UniProt P00533); assay: Inhibition of human EGFR measured after 3 hrs by ELISA
PANC-1 [4] = assay: Induction of apoptosis in human PANC1 cells assessed as increase in caspase 3 level measured after 24 to 48 hrs relative to control; type: functional
Procedure, shortened: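 Active caspase-3 protein in treated Panc-1 cells quantified as pg/mL. Reported as fold increase over untreated control cells, with doxorubicin as the reference drug.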

PANC-1 [5] = assay: Induction of apoptosis in human PANC1 cells assessed as increase in caspase 9 level measured after 24 to 48 hrs relative to control; type: functional
Procedure, shortened: (§2)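 Caspase-8, caspase-9 and cytochrome c levels in treated Panc-1 cells expressed as fold change relative to untreated control cells.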

PANC-1 [6] = assay: Induction of apoptosis in human PANC1 cells assessed as downregulation of Bcl-2 expression level by Sybr-green dye based RT-PCR analysis relative to control; type: functional
PANC-1 [7] = assay: Induction of apoptosis in human PANC1 cells assessed as increase in BAX level by Sybr-green dye based RT-PCR analysis relative to control; type: functional
PANC-1 [8] = assay: Induction of apoptosis in human PANC1 cells assessed as increase in cytochrome C level using TMB substrate measured after 24 hrs relative to control; type: functional; procedure, shortened: as §2
PANC-1 [9] = assay: Induction of apoptosis in human PANC1 cells assessed as increase in caspase 8 level measured after 24 to 48 hrs relative to control; type: functional; procedure, shortened: as §2
PANC-1 [10] = assay: Cell cycle arrest in human PANC1 cells assessed as accumulation at pre G1 phase measured after 24 hrs by annexin v propidium iodide staining based flow cytometric analysis (reference value: 1.79%); type: functional
PANC-1 [11] = assay: Cell cycle arrest in human PANC1 cells assessed as accumulation at G2/M phase measured after 24 hrs by annexin v propidium iodide staining based flow cytometric analysis (reference value: 9.95 %); type: functional
PANC-1 [12] = assay: Induction of apoptosis in human PANC1 cells assessed as proportion of early apoptotic cells measured after 24 hrs by annexin v propidium iodide staining based flow cytometric analysis; type: functional
PANC-1 [13] = assay: Induction of apoptosis in human PANC1 cells assessed as proportion of late apoptotic cells measured after 24 hrs by annexin v propidium iodide staining based flow cytometric analysis; type: functional
PANC-1 [14] = assay: Induction of apoptosis in human PANC1 cells assessed as proportion of necrotic cells measured after 24 hrs by annexin v propidium iodide staining based flow cytometric analysis; type: functional
PANC-1 [15] = assay: Cell cycle arrest in human PANC1 cells assessed as accumulation at G0/G1 phase measured after 24 hrs by annexin v propidium iodide staining based flow cytometric analysis (reference value: 53.64%); type: functional

Sequence of Epidermal growth factor receptor (P00533 whole entry): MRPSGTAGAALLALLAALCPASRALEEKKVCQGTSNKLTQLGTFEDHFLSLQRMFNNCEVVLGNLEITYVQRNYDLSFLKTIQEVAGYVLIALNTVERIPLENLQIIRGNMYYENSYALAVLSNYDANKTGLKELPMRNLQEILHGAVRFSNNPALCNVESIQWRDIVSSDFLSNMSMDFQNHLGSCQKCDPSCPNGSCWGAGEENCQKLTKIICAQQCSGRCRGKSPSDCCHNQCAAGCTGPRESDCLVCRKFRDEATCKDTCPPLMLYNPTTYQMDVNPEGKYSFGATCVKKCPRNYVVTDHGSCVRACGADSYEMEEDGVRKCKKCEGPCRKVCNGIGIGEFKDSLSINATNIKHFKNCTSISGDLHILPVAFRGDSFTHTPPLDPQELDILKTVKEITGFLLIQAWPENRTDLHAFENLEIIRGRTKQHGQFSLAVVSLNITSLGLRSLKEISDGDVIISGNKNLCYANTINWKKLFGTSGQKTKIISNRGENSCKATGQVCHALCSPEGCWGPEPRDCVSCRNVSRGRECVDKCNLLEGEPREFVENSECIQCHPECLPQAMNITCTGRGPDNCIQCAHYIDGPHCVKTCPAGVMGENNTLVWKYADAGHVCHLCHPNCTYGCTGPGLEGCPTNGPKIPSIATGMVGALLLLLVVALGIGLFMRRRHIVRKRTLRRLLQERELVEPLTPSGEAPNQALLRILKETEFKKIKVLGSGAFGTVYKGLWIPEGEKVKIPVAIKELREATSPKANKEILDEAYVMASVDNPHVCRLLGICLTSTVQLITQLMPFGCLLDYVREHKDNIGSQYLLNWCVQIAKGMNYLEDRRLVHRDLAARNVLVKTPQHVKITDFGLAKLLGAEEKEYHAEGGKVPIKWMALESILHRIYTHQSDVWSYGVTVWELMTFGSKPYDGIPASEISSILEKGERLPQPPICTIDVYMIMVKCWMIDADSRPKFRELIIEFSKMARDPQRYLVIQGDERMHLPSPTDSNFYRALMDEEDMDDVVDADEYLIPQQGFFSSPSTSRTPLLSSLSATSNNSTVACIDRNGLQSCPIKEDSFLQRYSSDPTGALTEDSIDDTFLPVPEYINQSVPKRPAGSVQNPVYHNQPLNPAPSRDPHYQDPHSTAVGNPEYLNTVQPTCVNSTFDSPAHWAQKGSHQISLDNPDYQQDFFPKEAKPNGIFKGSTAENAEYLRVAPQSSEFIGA

Compound | IC50 (HT-29) | IC50 (PANC-1 [1]) | IC50 (MCF7) | IC50 (A549) | viability at 96 h, 50 µM [2] | further results
Cn1c(=O)[nH]c2nc(SCC(=O)c3ccc(Cl)cc3)[nH]c2c1=O | 7.2 µM | 6.1 µM | 6.3 µM | 8.1 µM | > 90% | –
Cn1c(=O)[nH]c2nc(SCC(=O)c3ccc(Br)cc3)[nH]c2c1=O | 11.5 µM | 9.7 µM | 11.2 µM | 11.9 µM | > 90% | –
C/C(=N/O)c1ccc(NC(=O)CSc2nc3[nH]c(=O)n(C)c(=O)c3[nH]2)cc1 | 6.2 µM | 7.7 µM | 9.1 µM | 7.3 µM | > 90% | –
CC(=O)c1ccc(NC(=O)CSc2nc3[nH]c(=O)n(C)c(=O)c3[nH]2)cc1 | 6.9 µM | 5.9 µM | 6.1 µM | 7.7 µM | > 90% | –
COc1ccc(/C(CSc2nc3[nH]c(=O)n(C)c(=O)c3[nH]2)=N\O)cc1 | 1.7 µM | 1.91 µM | 1.8 µM | 1.5 µM | > 90% | fold change (FC) (PANC-1 [5]): 14.49; fold change (FC) (PANC-1 [6]): 0.3378; IC50 [3]: 0.71 µM; fold change (FC) (PANC-1 [7]): 8.9; fold change (FC) (PANC-1 [8]): 11.43; fold change (FC) (PANC-1 [9]): 2.58; fold change (FC) (PANC-1 [4]): 7.65
COc1ccc(/C(CSc2nc3c([nH]2)c(=O)n(C)c(=O)n3C)=N\O)cc1 | 1.7 µM | 0.91 µM | 0.8 µM | 1.5 µM | > 90% | –
COc1cccc2c1C(=O)c1c(O)c3c(c(O)c1C2=O)C[C@@](O)(C(=O)CO)C[C@@H]3O[C@H]1C[C@H](N)[C@H](O)[C@H](C)O1 [DOXORUBICIN] | 1.01 µM | 1.41 µM | – | 1.21 µM | – | Activity (PANC-1 [10]): 22.17%
Cn1c(=O)[nH]c2nc(SC/C(=N/O)c3ccccc3)[nH]c2c1=O | 2.1 µM | 3.6 µM | 4.3 µM | 5.6 µM | > 90% | –
COc1ccc(C(=O)CSc2nc3[nH]c(=O)n(C)c(=O)c3[nH]2)cc1 | 6.7 µM | 5.5 µM | 5.9 µM | 6.1 µM | > 90% | –
Cn1c(=O)[nH]c2nc(SC/C(=N/O)c3ccc(Cl)cc3)[nH]c2c1=O | 1.8 µM | 1.7 µM | 1.4 µM | 1.89 µM | > 90% | fold change (FC) (PANC-1 [5]): 15.68; fold change (FC) (PANC-1 [6]): 0.239; IC50 [3]: 0.82 µM; Activity (PANC-1 [11]): 34.36%; fold change (FC) (PANC-1 [7]): 12.7; Activity (PANC-1 [12]): 6.11%; Activity (PANC-1 [13]): 8.86%; fold change (FC) (PANC-1 [8]): 10.2; Activity (PANC-1 [14]): 2.37%; fold change (FC) (PANC-1 [9]): 3.47; Activity (PANC-1 [15]): 35.08%; fold change (FC) (PANC-1 [4]): 8.06; Activity (PANC-1 [10]): 17.34%
Cn1c(=O)[nH]c2nc(SC/C(=N/O)c3ccc(Br)cc3)[nH]c2c1=O | 2 µM | 2.1 µM | 1.7 µM | 2.1 µM | > 90% | IC50 [3]: 2.88 µM; fold change (FC) (PANC-1 [4]): 4.99

Second part, led by results:

IC50 (HT-29) | IC50 (PANC-1 [1]) | IC50 (MCF7) | IC50 (A549) | Compound | viability at 96 h, 50 µM [2] | further results
6.5 µM | 7.4 µM | 7.6 µM | 7.9 µM | Cn1c(=O)c2[nH]c(SCC(=O)c3ccc(Br)cc3)nc2n(C)c1=O | > 90% | –
6.4 µM | 5.1 µM | 6.1 µM | 6.9 µM | CC(=O)c1ccc(NC(=O)CSc2nc3c([nH]2)c(=O)n(C)c(=O)n3C)cc1 | > 90% | –
3.1 µM | 4.6 µM | 5.3 µM | 6.6 µM | C/C(=N/O)c1ccc(NC(=O)CSc2nc3c([nH]2)c(=O)n(C)c(=O)n3C)cc1 | > 90% | –
6.7 µM | 5.5 µM | 5.9 µM | 6.1 µM | Cn1c(=O)c2[nH]c(SC/C(=N/O)c3ccccc3)nc2n(C)c1=O | > 90% | –
1.7 µM | 1.7 µM | 1.3 µM | 1.8 µM | Cn1c(=O)c2[nH]c(SC/C(=N/O)c3ccc(Br)cc3)nc2n(C)c1=O | > 90% | IC50 [3]: 0.45 µM; fold change (FC) (PANC-1 [4]): 5.91
5.9 µM | 4.9 µM | 5.1 µM | 6.7 µM | Cn1c(=O)c2[nH]c(SCC(=O)c3ccccc3)nc2n(C)c1=O | > 90% | –
9.9 µM | 7.2 µM | 8.4 µM | 8.4 µM | Cn1c(=O)c2[nH]c(SCC(=O)c3ccc(Cl)cc3)nc2n(C)c1=O | > 90% | –
8.1 µM | 6.4 µM | 7.6 µM | 7.9 µM | COc1ccc(C(=O)CSc2nc3c([nH]2)c(=O)n(C)c(=O)n3C)cc1 | > 90% | –
1.2 µM | 1.3 µM | 1 µM | 1.5 µM | Cn1c(=O)c2[nH]c(SC/C(=N/O)c3ccc(Cl)cc3)nc2n(C)c1=O | > 90% | IC50 [3]: 0.4 µM; fold change (FC) (PANC-1 [4]): 4.11
11.1 µM | 9.4 µM | 11.6 µM | 11.9 µM | Cn1c(=O)[nH]c2nc(SCC(=O)c3ccccc3)[nH]c2c1=O | > 90% | –
